# Experimental data: ChEMBL document CHEMBL4017544 (J Med Chem, 2017)
# The source made the active and inactive calls. The calls are words filed in the database; no cut-off is given here.
# Key:
# [1] = test system: Mus musculus; test: Toxicity in db/db mouse assessed as effect on food consumption at 1 to 2 mg/kg, ip administered thrice per week for 12 consecutive weeks measured every other day; type: organism-based; settings: in vivo
# Summary of the method: (§1)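 Male db/db mice (8 weeks old, specific pathogen-free, normal chow and filtered water ad libitum) were randomized and dosed i.p. three times weekly for 12 consecutive weeks; vehicle was 5% Tween-80 in 0.9% saline. Body weight and food and water consumption were recorded every other day.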
# [2] = test system: Mus musculus; test: Renoprotective activity in db/db mouse assessed as reduction in mesangial expansion at 1 to 2 mg/kg, ip administered trice per week for 12 consecutive weeks measured at 11 weeks post dose by TEM microscopic analysis; type: functional, organism-based
# Summary of the method: (§2)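 Male db/db mice (8 weeks old) were dosed i.p. three times weekly for 12 weeks in 5% Tween-80/0.9% saline, n = 6. Kidney tissue was fixed in 3% glutaraldehyde, cut into 80 nm ultrathin sections and examined by TEM. GBM thickness was measured at 30 random locations from three sections per kidney and averaged per mouse.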
# [3] = test system: Mus musculus; test: Renoprotective activity in db/db mouse assessed as reduction in glomerular basement thickening at 1 to 2 mg/kg, ip administered trice per week for 12 consecutive weeks measured at 11 weeks post dose by TEM microscopic analysis; type: functional, organism-based; summary of the method: as §2
# [4] = molecular target: hERG (KCNH2) (Homo sapiens, UniProt Q12809); test: Inhibition of human ERG expressed in CHO cells at 200 uM at -80 mV holding potential by patch clamp assay relative to control; type: cell-based; settings: CHO cells expressing human ERG
# Chain of hERG (KCNH2) (Q12809 whole entry): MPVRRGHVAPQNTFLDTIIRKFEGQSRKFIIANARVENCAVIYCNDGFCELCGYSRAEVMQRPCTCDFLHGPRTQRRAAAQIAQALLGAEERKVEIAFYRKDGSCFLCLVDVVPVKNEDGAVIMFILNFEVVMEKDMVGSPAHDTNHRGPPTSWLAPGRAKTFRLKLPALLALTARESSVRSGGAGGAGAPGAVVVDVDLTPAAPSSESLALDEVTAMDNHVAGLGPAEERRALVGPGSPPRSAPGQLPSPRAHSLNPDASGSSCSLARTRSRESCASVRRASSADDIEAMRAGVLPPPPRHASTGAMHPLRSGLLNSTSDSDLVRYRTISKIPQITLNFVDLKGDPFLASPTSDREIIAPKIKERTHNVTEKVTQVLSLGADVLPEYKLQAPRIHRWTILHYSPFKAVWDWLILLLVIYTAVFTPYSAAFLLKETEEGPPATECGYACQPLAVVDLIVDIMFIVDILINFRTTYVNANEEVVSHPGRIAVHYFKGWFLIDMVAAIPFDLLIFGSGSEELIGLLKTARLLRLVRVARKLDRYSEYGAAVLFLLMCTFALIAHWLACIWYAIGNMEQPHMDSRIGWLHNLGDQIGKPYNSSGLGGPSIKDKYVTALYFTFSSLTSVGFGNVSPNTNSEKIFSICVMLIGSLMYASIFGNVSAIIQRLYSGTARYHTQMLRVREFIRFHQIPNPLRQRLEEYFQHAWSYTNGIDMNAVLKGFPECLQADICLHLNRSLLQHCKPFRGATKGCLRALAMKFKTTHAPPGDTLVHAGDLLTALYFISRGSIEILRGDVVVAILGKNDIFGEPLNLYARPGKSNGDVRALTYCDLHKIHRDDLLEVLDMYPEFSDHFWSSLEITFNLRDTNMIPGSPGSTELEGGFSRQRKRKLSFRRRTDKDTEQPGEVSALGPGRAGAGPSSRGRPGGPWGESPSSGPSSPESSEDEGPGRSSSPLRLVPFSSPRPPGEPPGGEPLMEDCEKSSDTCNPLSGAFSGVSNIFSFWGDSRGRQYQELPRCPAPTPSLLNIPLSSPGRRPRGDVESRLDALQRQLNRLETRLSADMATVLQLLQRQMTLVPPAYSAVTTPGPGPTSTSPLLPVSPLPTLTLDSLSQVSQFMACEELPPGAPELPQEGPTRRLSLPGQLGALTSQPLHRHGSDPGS
# [5] = molecular target: Kelch-like ECH-associated protein 1 (Homo sapiens) (UniProt Q14145); test: Inhibition of Keap1/Nrf2 (unknown origin) interaction transfected in HEK293 cells assessed as increase in nuclear to cytosolic Nfr2 ratio after 48 hrs by Western blot analysis; type: cell-based
# Chain of Kelch-like ECH-associated protein 1 (Homo sapiens) (Q14145 whole entry): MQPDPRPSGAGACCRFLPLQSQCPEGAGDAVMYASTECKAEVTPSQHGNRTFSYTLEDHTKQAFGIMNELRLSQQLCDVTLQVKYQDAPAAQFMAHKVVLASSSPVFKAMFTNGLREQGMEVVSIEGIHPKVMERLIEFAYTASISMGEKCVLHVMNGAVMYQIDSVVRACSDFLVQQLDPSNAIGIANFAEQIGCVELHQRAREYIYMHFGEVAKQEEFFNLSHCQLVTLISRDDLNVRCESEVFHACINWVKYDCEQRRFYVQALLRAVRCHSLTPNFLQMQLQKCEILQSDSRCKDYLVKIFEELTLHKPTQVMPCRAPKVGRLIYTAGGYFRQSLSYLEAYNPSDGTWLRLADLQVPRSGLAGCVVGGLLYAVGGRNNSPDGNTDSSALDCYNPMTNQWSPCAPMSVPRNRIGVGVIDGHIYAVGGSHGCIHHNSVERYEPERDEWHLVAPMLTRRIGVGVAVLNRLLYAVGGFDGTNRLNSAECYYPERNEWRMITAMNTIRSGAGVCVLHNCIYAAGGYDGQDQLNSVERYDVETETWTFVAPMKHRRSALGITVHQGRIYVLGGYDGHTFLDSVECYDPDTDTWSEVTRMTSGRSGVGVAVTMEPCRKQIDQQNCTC
# Summary of the method: (§3)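 HEK293 cells grown in high-glucose DMEM with 10% FBS were treated in triplicate at 200 or 1000 nM for 48 h. Nuclear and cytosolic Nrf2, HO-1 and cytoplasmic NQO1 were measured by western blot with specific antibodies, with TBP and β-actin among the probed proteins. The nuclear/cytosolic Nrf2 ratio was derived from these blots. Three independent experiments, mean ± SD.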
# [6] = test system: Mus musculus; test: Antidiabetic nephropathic activity in db/db mouse assessed as increase in urinary creatinine at 1 to 2 mg/kg, ip administered thrice per week for 12 consecutive weeks measured at 24 hrs post 11 week administration; type: functional, organism-based
# Summary of the method: (§4)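 Male db/db mice, 8 weeks old, randomized; ip vehicle (5% Tween-80 in 0.9% saline) or drug three times weekly for 12 weeks, n = 6 per group. After 11 weeks, 24 h urine collected for volume, albumin and creatinine, with UACR calculated; blood then sampled for plasma BUN and uric acid. Mean ± SD, one-way ANOVA with Tukey test.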
# [7] = Drug level in Sprague-Dawley rat kidney at 30 mg/kg, ip measured at 90 mins by LC-MS/MS analysis; type: ADME, organism-based; settings: read-out: Drug uptake
# Summary of the method: (§5)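 Rats given a single ip injection, 20 mg/kg (0.04 mmol) of CDDO-Me or 30 mg/kg (0.04 mmol) of the prodrug; heart, kidney and liver collected over time; parent compound and liberated CDDO-Me measured by LC-MS/MS.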
# [8] = test system: Mus musculus; test: Antidiabetic nephropathic activity in db/db mouse assessed as reduction in 24 hrs urine volume at 1 to 2 mg/kg, ip administered thrice per week for 12 consecutive weeks measured at 11 weeks post dose; type: functional, organism-based; summary of the method: as §4
# [9] = test system: Mus musculus; test: Antidiabetic nephropathic activity in db/db mouse assessed as reduction in plasma creatinine levels at 1 to 2 mg/kg, ip administered thrice per week for 12 consecutive weeks measured at 11 weeks post dose; type: functional, organism-based
# [10] = test system: Mus musculus; test: Renoprotective activity in db/db mouse assessed as reduction of fibrosis in glomeruli at 1 to 2 mg/kg, ip administered trice per week for 12 consecutive weeks measured at 11 weeks post dose by H/E-staining based microscopic analysis; type: functional, organism-based
# Summary of the method: (§6)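 Male db/db mice, 8 weeks old, were randomized and dosed i.p. three times weekly for 12 weeks (vehicle: 5% Tween-80 in 0.9% saline; n = 6 per group). Kidneys were fixed in 4% PFA and paraffin-embedded. 5 μm sections were stained with HE, PAS or Masson's trichrome and examined at ×400.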
# [11] = test system: Mus musculus; test: Cardioprotective activity in C57BL/6 db/db mouse assessed as reduction in apoptotic cardiomyocyte levels at 0.65 mg/kg, ip administered for 12 weeks by TUNNEL assay; type: functional, organism-based
# Summary of the method: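 db/db mice, 8 weeks old, with C57BL/6 controls; ip vehicle or drug for 12 weeks, n = 6 per group. Heart sections (5 μm) from paraformaldehyde-fixed, paraffin-embedded tissue analysed by TUNEL; percentage of apoptotic cardiomyocytes from three sections per mouse; mean ± SD from two separate experiments.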
# [12] = test system: Mus musculus; test: Renoprotective activity in db/db mouse assessed as reduction in glomerular basement thickening at 0.65 mg/kg, ip administered trice per week for 12 consecutive weeks measured at 11 weeks post dose by TEM microscopic analysis; type: functional, organism-based; summary of the method: as §2
# [13] = test system: Mus musculus; test: Renoprotective activity in db/db mouse assessed as reduction of fibrosis in glomeruli at 0.65 mg/kg, ip administered trice per week for 12 consecutive weeks measured at 11 weeks post dose by H/E-staining based microscopic analysis; type: functional, organism-based; summary of the method: as §6
# [14] = Drug level in Krebs buffer treated with 1-Hydroxyl-2-cyano-3-(4-(methyl-L-glutaminate-N5-yl)-benzyloxy)-12-oxo-oleana-2(3),9(11)-dien-28-oic Acid Methyl Ester assessed as bovine kidney GGT-mediated metabolite formation at 100 uM at pH 7.4 after 8 hrs in presence of porcine liver esterase by HPLC analysis; type: ADME, Bos taurus; settings: cattle, isolated protein, pH 7.4, 8 h
# Summary of the method: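 Substrate at 100 μM in Krebs buffer, pH 7.4, 37 °C, with porcine liver esterase (2 U/mL), GGT (1 U/mL) and Gly-Gly (5 mM) for 8 h, in triplicate; products quantified by HPLC.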
# [15] = test system: Mus musculus; test: Renoprotective activity in db/db mouse assessed as reduction in loss of foot processes at 0.65 mg/kg, ip administered trice per week for 12 consecutive weeks measured at 11 weeks post dose by TEM microscopic analysis; type: functional, organism-based; summary of the method: as §2
# [16] = test system: Mus musculus; test: Anti-diabetic nephropathic activity in db/db mouse assessed as reduction in 24 hr urine volume at 0.65 mg/kg, ip administered trice per week for 12 consecutive weeks measured at 11 weeks post dose; type: functional, organism-based; summary of the method: as §4
# [17] = test system: Mus musculus; test: Anti-diabetic nephropathic activity in db/db mouse assessed as reduction in plasma uric acid levels at 0.65 mg/kg, ip administered trice per week for 12 consecutive weeks measured at 11 weeks post dose; type: functional, organism-based; summary of the method: as §4
# [18] = test system: Mus musculus; test: Toxicity in db/db mouse assessed as effect on water consumption at 0.65 mg/kg, ip administered trice per week for 12 consecutive weeks measured every other day; type: organism-based; settings: in vivo; summary of the method: as §1
# [19] = Drug level in Sprague-Dawley rat liver at 20 mg/kg, ip measured at 90 mins by LC-MS/MS analysis; type: ADME, organism-based; settings: read-out: Drug uptake; summary of the method: as §5
# [20] = molecular target: Kelch-like ECH-associated protein 1 (Homo sapiens) (UniProt Q14145); test: Inhibition of Keap1/Nrf2 (unknown origin) interaction transfected in HEK293 cells assessed as increase in cytosolic NQO1 levels at 200 to 1000 nM after 48 hrs by Western blot analysis; type: cell-based; summary of the method: as §3
# [21] = Drug level in Wistar rat kidney homogenates treated with 1-Hydroxyl-2-cyano-3-(4-(methyl-L-glutaminate-N5-yl)-benzyloxy)-12-oxo-oleana-2(3),9(11)-dien-28-oic Acid Methyl Ester assessed as GGT-mediated metabolite formation at 100 uM after 8 hrs by HPLC analysis; type: ADME, tissue-based; settings: tissue homogenate
# Summary of the method: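 Plasma, and kidney and liver homogenates in PBS, from three Wistar rats; substrate added at 100 μM at 37 °C; metabolite measured by HPLC every 60 min for 8 h; mean ± SD of three experiments.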
compound,measurement,setting,value
COC(=O)[C@@H](N)CCC(=O)Nc1ccc(COC2=C(C#N)[C@H](O)[C@]3(C)C4=CC(=O)[C@@H]5[C@@H]6CC(C)(C)CC[C@]6(C(=O)OC)CC[C@@]5(C)[C@]4(C)CC[C@H]3C2(C)C)cc1,Activity,[1],Non-Toxic
same,Activity,[2],Active
same,Activity,[3],Active
same,inhibition at 200 µM,[4],36.1%
same,inhibition,[5],Dose-dependent effect
same,Activity,[6],Active
same,concentration at 1.5 h,[7],800 ng/g
same,Activity,[8],Active
same,Activity,[9],Active
same,Activity,[10],Active
COC(=O)[C@]12CCC(C)(C)C[C@H]1[C@H]1C(=O)C=C3[C@@]4(C)C=C(C#N)C(=O)C(C)(C)[C@@H]4CC[C@@]3(C)[C@]1(C)CC2 [BARDOXOLONE METHYL],Activity,[11],inactive
same,Activity,[12],Active
same,Activity,[13],Active
same,Drug metabolism,[14],Metabolite_Detected
same,Activity,[15],Active
same,Activity,[16],Active
same,Activity,[17],Active
same,Activity,[18],Non-Toxic
same,concentration at 1.5 h,[19],1550 ng/g
same,inhibition,[20],Active
same,Drug metabolism,[21],Metabolite_Detected
